Bioassay records as filed in PubChem BioAssay.
SENP8 block-1: SENP8 (human) protease inhibition; recombinant SENP8, Nedd8 substrate fluorescence; Q96LD8; AID 602440; actives 0.64% (n = 360,000); inhibition, % at 20 µM; in the data active = inhibition mostly above about 40%, no sharp cut-off; inactive = mostly below about 27%
Target sequence (Q96LD8 whole entry, looked up): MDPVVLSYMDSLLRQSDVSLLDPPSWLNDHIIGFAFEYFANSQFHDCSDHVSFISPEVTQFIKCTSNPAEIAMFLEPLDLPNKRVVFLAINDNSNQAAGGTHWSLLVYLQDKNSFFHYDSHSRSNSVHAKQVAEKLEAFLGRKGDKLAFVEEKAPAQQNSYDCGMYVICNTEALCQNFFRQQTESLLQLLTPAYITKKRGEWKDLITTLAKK
SENP8 block-2: inhibitors of human SENP8 protease. AID 2540. actives 1.2% (n = 330,000). inhibition, % at 10 µM. purified SENP8, Z-RLRGG-aminoluciferin cleavage, luminescence. Q96LD8; in the data active = inhibition above about 50%
SENP7 block: blocks the human protease SENP7 | actives 1.5% (n = 330,000) | Q9BQF6 | inhibition, % at 5 µM | recombinant SENP7, Z-RLRGG-aminoluciferin luminescence, 40 min;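 active = inhibition above about 50% at the single test dose, limit read from the data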;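 also: plate controls were DMSO with enzyme for no effect and no enzyme buffer wells for full effect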
Target sequence (Q9BQF6 706-1050 limits assumed): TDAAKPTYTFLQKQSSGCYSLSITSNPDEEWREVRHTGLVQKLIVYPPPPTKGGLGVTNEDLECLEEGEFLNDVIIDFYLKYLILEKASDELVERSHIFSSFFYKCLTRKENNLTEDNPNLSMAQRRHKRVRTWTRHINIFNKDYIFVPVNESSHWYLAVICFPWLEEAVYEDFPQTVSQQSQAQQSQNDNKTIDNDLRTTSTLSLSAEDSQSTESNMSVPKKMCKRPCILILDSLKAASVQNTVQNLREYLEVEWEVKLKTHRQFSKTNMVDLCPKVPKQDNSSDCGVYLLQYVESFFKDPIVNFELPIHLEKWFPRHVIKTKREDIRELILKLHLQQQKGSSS
SENP6 block: blocks the human protease SENP6 | Q9GZR1 | Recombinant SENP6 catalytic domain, aminoluciferin luminescence | inhibition, % at 10 µM | actives 1.8% (n = 330,000);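 active = inhibition above about 50% at the single tested dose, limit read from the data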;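 also: plate controls were DMSO wells with enzyme for no effect and DMSO wells lacking enzyme for full effect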
SENP1 inh: inhibitors of human SENP1 SUMO protease catalytic domain | Q9P0U3 | recombinant SENP1 catalytic domain, CyPet-SUMO1-YPet FRET cleavage | actives 0.21% (n = 360,000) | inhibition, % at 10 µM;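 active = inhibition at least 30% at 10 µM, raw YFP signal under a set limit, fluorescence ratio 0.5 to 1.5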;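 also: 0% = enzyme with DMSO and 100% = no enzyme wells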
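Test system: recombinant human SENP1 catalytic domain, His6-tagged / Medium: pH 8 Tris buffer with EDTA, NaCl, BME, BSA, NP40, catalase / Also added: SUMO1 FRET substrate flanked by Cypet and Ypet, 25 nM / Times: 50 min reaction at room temperature / Signal: FRET, CFP and YFP emission / Control set: no-enzyme low control and enzyme-plus-DMSO high control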
SENP8 confirm: confirmation of human SENP8 protease inhibitors; shares compounds with SENP7 block; actives 40% (n = 6,200); inhibition, % at 12.5 µM; Recombinant SENP8, Z-RLRGG-aminoluciferin luminescence, 60 min; AID 488912;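 active = mean inhibition across replicates above about 50%, limit read from the data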
SENP6 conf: human SENP6 inhibition, confirmed; inhibition, % at 12.5 µM; shares compounds with SENP7 block; actives 58% (n = 6,200); AID 488915; recombinant SENP6, Z-RLRGG-aminoluciferin luminescence
SENP7 conf: human SENP7 inhibition, confirmed | AID 488917 | inhibition, % at 12.5 µM | shares compounds with SENP7 block | actives 69% (n = 6,200) | recombinant SENP7, Z-RLRGG-aminoluciferin luminescence, 40 min
Casp3 SENP sel: selectivity test for SENP inhibitors: human caspase-3 inhibition; shares compounds with SENP7 block; purified caspase-3, Z-DEVD-aminoluciferin luminescence, 60 min; inhibition, % at 12.5 µM; actives 60% (n = 6,200); AID 488918;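 active = mean inhibition above about 50%, limit read from the data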;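 also: plate controls were enzyme with DMSO for no effect and wells without caspase-3 for full effect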
Luc interf: interferes with luciferase luminescence in SENP counter-screen | actives 39% (n = 6,200) | inhibition, % at 12.5 µM | shares compounds with SENP7 block | Pre-incubated SENP8/Z-RLRGG-aminoluciferin, luciferase luminescence interference;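 active = mean inhibition above about 50% when retested at one dose, limit read from the data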;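 also: plate controls were DMSO wells with completed reaction for no effect and substrate without enzyme for full effect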
Active calls of the source: *; i = inactive; x = no result shown. In the library only some 2.5% were active in any assay of this set; here they are far more common.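 The calls were made as follows, unless noted: active = mean inhibition above about 50% in the one-dose retest (limit read from the data); inactive = the rest.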

SMILES | SENP8 block-1 | SENP8 block-2 | SENP7 block | SENP6 block | SENP1 inh | SENP8 confirm | SENP6 conf | SENP7 conf | Casp3 SENP sel | Luc interf
CCOc1ccc(N2CC(C(=O)N3CCN(c4ccccn4)CC3)CC2=O)cc1 (stereo not given) | -13 | -1 | -2 | -2 | 0 | x | x | x | x | x
COc1cc(NS(=O)(=O)c2ccc(NC(=O)/C(=C/c3ccccc3Cl)NC(=O)c3ccccc3)cc2)nc(OC)n1 | 17 | 3 | 4 | 64* | -2 | -20 | -17 | -3 | -7 | -5
Fc1cccc2sc(Nc3nc4cc5c(cc4s3)OCO5)nc12 | -449 | -8 | 53* | 7 | -39 | -6 | -10 | 2 | 5 | -5
Cc1ccccc1-c1nnc(SCc2ccccc2F)o1 | -10 | 12 | 31 | 57* | 1 | 18 | 45 | 73* | 36 | 18
COC(=O)c1ccc(C2SCC(=O)N2Cc2ccccc2)cc1 (stereo not given) | 25 | -2 | 0 | -6 | 2 | x | x | x | x | x
Oc1ccccc1/C=C/c1noc(-c2ccccc2O)n1 | -122 | 3 | 52* | -6 | 1 | -5 | 1 | 79* | 38 | 5
Cc1ccc(Cc2c(C(C)(C)C)nc3cc(C)c(Br)c(C)n23)cc1 | 2 | x | x | x | -5 | x | x | x | x | x
O=c1c2cc([N+](=O)[O-])cc([N+](=O)[O-])c2[nH]n1-c1ccccc1 | 31 | 46 | 0 | 64* | -2 | 55* | 51* | 79* | 71* | 73*
Cc1nc2sc(-c3ccccc3)cc2c(=O)[nH]1 | -64 | 76* | -6 | 86* | -23 | 37 | 82* | 98* | 92* | 29
COc1ccc2c(c1)CC/C2=N\OC(=O)c1ccccc1C | 7 | 73* | 80* | 79* | 1 | 28 | 82* | 83* | 72* | 39
N#C/C(=C\c1ccc(Sc2ccccc2)o1)c1nc2ccccc2[nH]1 | -96 | 23 | 94* | 46 | -30 | 62* | 48 | 99* | 78* | 67*
O=c1[nH]c(-c2ccccn2)cc2ccccc12 | -417 | -3 | 0 | 5 | -2 | x | x | x | x | x
COC(=O)c1ccc(N2CCN(C)CC2)c(NC(=O)c2cccs2)c1 | 10 | -3 | 5 | -10 | 5 | x | x | x | x | x
O=Cc1ccc(N2Cc3ccccc3C2)cc1 | -45 | 54* | 43 | 68* | 1 | 26 | 55* | 81* | 66* | 12
COc1cccc2c1cc1c(=O)n(CC(=O)N3CCC(C)CC3)nc(C)n12 | -406 | -6 | -10 | 1 | 1 | x | x | x | x | x
CC(CC(=O)Nc1ccc2c(c1)c(=O)n(C)n2Cc1ccc(F)cc1)C(F)(F)F (stereo not given) | i | x | x | x | 10 | x | x | x | x | x
O=c1cc(-c2ccc(O)c(O)c2)oc2cc(O)c([C@@H]3O[C@H](CO)[C@@H](O)[C@H](O)[C@H]3O)c(O)c12 | 30 | -14 | -12 | -19 | 15 | x | x | x | x | x
O=c1oc2ccccc2cc1-c1nc(-c2ccccc2)no1 | i | 57* | 82* | 38 | 14 | 11 | 28 | 29 | 25 | -3
O=C(CSc1ccc(-c2nc3ccccc3[nH]2)cn1)Nc1ccc(S(=O)(=O)NC2CC2)cc1 | -264 | 71* | 72* | 85* | -3 | 82* | 48 | 98* | 56* | 86*
CNC(=O)c1ccc(OC2CSC2)cc1 | 21 | 1 | -5 | -20 | 0 | x | x | x | x | x
C(=N\Nc1nncc2ccccc12)/c1ccccc1 | -28 | 24 | 30 | 33 | -2 | x | x | x | x | x
CCOC(=O)c1c(N)n(C2CC(C)(C)NC(C)(C)C2)c2nc3ccccc3nc12 | -293 | -2 | -5 | -2 | -111 | x | x | x | x | x
Cc1ccc(NC(=O)Nc2ccc(F)c(Cl)c2)cc1 | 24 | 1 | 34 | 0 | 3 | x | x | x | x | x
Cc1cc(Cl)ccc1NC(=O)CN(C)C1=NS(=O)(=O)c2ccccc21 | -7 | 11 | -3 | -8 | -3 | x | x | x | x | x
COc1ccc(-c2cc3c(nn2)-c2ccccc2C3=O)cc1 | 43* | 96* | 99* | 97* | 4 | -4 | 24 | 20 | 41 | 10
SMILES | SENP8 block-1 | SENP8 block-2 | SENP7 block | SENP6 block | SENP1 inh | SENP8 confirm | SENP6 conf | SENP7 conf | Casp3 SENP sel | Luc interf
O=C(CSc1nnc(SCc2ccc(Cl)cc2)s1)N/N=C/c1c[nH]c2ccccc12 | 28 | x | x | x | 3 | x | x | x | x | x
CCOC(=O)[C@]12CCC=C1N(CCC1=CCCCC1)C(=O)[C@H](CC(=O)NCCCN1CCCC1=O)C2 | 23 | x | x | x | 2 | x | x | x | x | x
Fc1ccc(-c2nnc(-c3ccc(Cl)cc3Cl)o2)cc1 | 7 | 72* | 92* | 74* | 2 | 60* | 65* | 86* | 79* | 14
CC(C)Cc1cc(C(=O)Nc2cccnc2)no1 | 6 | 31 | 52* | 48 | 4 | 45 | 43 | 76* | 79* | 55*
COc1ccc(COC(=O)CNC(=O)C2CCCCC2)cc1F | 14 | -2 | 1 | 14 | 2 | x | x | x | x | x
Cc1cc2nc(NC(=O)C3(C)CCN(C)C3)[nH]c2cc1C (stereo not given) | 16 | x | x | x | 1 | x | x | x | x | x
Cc1cccc(NS(=O)(=O)c2cc(C(=O)NCCC3=CCCCC3)ccc2Cl)c1 | 4 | 0 | -9 | -1 | 3 | x | x | x | x | x
Cn1c(SCC(=O)NC(=O)Nc2ccccc2)nnc1-c1ccncc1 | 10 | -1 | -1 | -20 | 1 | x | x | x | x | x
COc1ccc(CN(C(=O)c2cc3ccccc3oc2=O)C2CCS(=O)(=O)C2)cc1OC (stereo not given) | 5 | 5 | -8 | -9 | -1 | x | x | x | x | x
CCOc1ccc(Br)cc1C(=O)N/N=C/c1c[nH]c2ccccc12 | -96 | 1 | -5 | 58* | -2 | -6 | -5 | -10 | -7 | -5
O=C(CN1C(=O)c2ccccc2C1=O)Nc1cccc2cccnc12 | -2 | -6 | 1 | -5 | 3 | x | x | x | x | x
Cc1noc(C)c1C(=O)N1CCC1(C)C(=O)NS(=O)(=O)Cc1cccc(Cl)c1 (stereo not given) | 16 | x | x | x | 1 | x | x | x | x | x
O/C(=C\c1ccc2ccccc2n1)c1ccncc1 | -115 | 90* | 97* | 98* | -27 | 94* | 94* | 102* | 97* | 94*
